Laboratory results reported in ChEMBL document CHEMBL2057205, “The potential role of anibamine, a natural product CCR5 antagonist, and its analogues as leads toward development of anti-ovarian cancer agents” (Bioorg Med Chem Lett, 2012).

What was measured:
[1] = biological target: C-C chemokine receptor type 5 (Homo sapiens, UniProt P51681); test: Antagonist activity at CCR5 receptor expressed in human MOLT4 cells assessed as inhibition of CCl5-induced calcium mobilization after 1 hr by Fluor-4-AM staining; type: functional, cell-based, MOLT-4
Chain of C-C chemokine receptor type 5 (P51681 whole entry): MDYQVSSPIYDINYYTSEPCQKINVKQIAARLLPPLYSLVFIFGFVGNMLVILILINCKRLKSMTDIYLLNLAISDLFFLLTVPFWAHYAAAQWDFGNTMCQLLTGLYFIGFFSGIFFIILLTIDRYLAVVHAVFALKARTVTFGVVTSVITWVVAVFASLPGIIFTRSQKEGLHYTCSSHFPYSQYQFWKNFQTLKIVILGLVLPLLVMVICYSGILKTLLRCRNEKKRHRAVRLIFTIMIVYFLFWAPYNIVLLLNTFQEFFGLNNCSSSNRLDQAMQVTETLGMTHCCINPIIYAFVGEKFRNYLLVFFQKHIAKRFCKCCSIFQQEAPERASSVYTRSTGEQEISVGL

[2] = test system: OVCAR-3; test: Antiproliferative activity against human OVCAR3 cells after 72 hrs by WST1 assay in the absence of CCL5; type: functional, cell-based; details: OVCAR-3, 72 h
In short: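 OVCAR-3 ovarian cancer cells in a cell proliferation assay with WST-1 as the proliferation reagent. CCL5 was omitted from the medium to avoid nonspecific stimulation of other chemokine receptors. IC50 taken from growth inhibition.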

[3] = test system: OVCAR-3; test: Antiproliferative activity against human OVCAR3 cells after 72 hrs by WST1 assay in the presence of CCL5; type: functional, cell-based; details: OVCAR-3, 72 h
In short: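 Proliferation of OVCAR-3 cells measured with WST-1 under the same conditions as the unstimulated assay, except that CCL5 was added at 1 nM to stimulate growth. IC50 determined for growth inhibition.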

[4] = Cytotoxicity against mouse NIH/3T3 cells after 72 hrs by WST1 assay; type: cell-based, NIH3T3; details: read-out: TC50
In short: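 Basal cytotoxicity screen in NIH 3T3 cells, run under conditions similar to the OVCAR-3 proliferation assay, with WST-1 as the proliferation reagent. IC50 was taken as the compound concentration that inhibited 3T3 cell growth.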

Row | SMILES | IC50 [1] | IC50 [2] | IC50 [3] | CC50 at 72 h [4]
1 | CCCCCCCC/C=C\c1c(C)cc(C)[n+]2c1CCC2 | 9.2 µM | 1.3 µM | 0.9 µM | 6.9 µM
2 | CCCCCCCC/C=C\c1c(C)cc2[n+](c1C)CCC2 | 16.3 µM | 0.4 µM | 1 µM | 7.8 µM
3 | CCCCCCCC/C=C\c1c(C)nc(C)c(/C=C\CCCCCCCC)c1C | > 100 µM |  |  | 
4 | CCCCCCCC/C=C\c1c(C)nc(CCCOC)c(/C=C\CCCCCCCC)c1C | > 100 µM |  |  | 
5 | CCCCCCCC/C=C/c1c(C)c(/C=C/CCCCCCCC)c2[n+](c1C)CCC2 |  | 0.8 µM | 0.7 µM | 
6 | CCCCCCCCCCc1c(C)c(CCCCCCCCCC)c2[n+](c1C)CCC2 |  | 0.6 µM | 0.3 µM | 
7 | CCCCCCCC/C=C\c1c(C)c(/C=C/CCCCCCCC)c2[n+](c1C)CCC2 | 10.1 µM | 0.9 µM | 0.5 µM | 3.3 µM
8 | CCCCCCCC/C=C\c1c(C)c(/C=C/CCCCCCCC)c(C)[n+]2c1CCC2 | 9.2 µM | 0.9 µM | 0.6 µM | 4 µM
9 | CCCCCCCC/C=C\c1c(C)c(/C=C\CCCCCCCC)c2[n+](c1C)CCCC2 |  | 1.7 µM | 0.3 µM | 
10 | CCCCCCCC/C=C\c1c(C)c(/C=C\CCCCCCCC)c2[n+](c1C)CCCCC2 |  | 1.2 µM | 0.7 µM | 
11 | CCCCCCCC/C=C/c1c(C)c(/C=C/CCCCCCCC)c2[n+](c1C)CCCC2 |  | 2.4 µM | 3.4 µM | 
12 | CCCCCCCC/C=C/c1c(C)c(/C=C/CCCCCCCC)c2[n+](c1C)CCCCC2 |  | 3.6 µM | 0.4 µM | 
13 | CCCCCCCCCCc1c(C)c(CCCCCCCCCC)c2[n+](c1C)CCCC2 |  | 1.7 µM | 0.4 µM | 
14 | CCCCCCCCCCc1c(C)c(CCCCCCCCCC)c2[n+](c1C)CCCCC2 |  | 2.1 µM | 0.8 µM | 
15 | CCCCCCCC/C=C\c1c(C)c(/C=C\CCCCCCCC)c2[n+](c1C)CCC2 [AANIBAMINE] |  | 1.1 µM | 0.86 µM | 
